TRPML3 ag = agonists of human TRPML3 channel | Q8TDD5 | HEK293 TRPML3-YFP, Fluo-8 calcium fluorescence; 100% = the carbachol control signal | activation, % at 3 µM | actives 0.29% (n = 220,000) | AID 1448;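 active = activation above its plate's cutoff, the mean activation of the plate's test wells plus 3 SD, cut at about 12% in these data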;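 note: 0% = DMSO only wells and 100% = carbachol wells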
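Material: HEK293 cells stably carrying human TRPML3-YFP; compound dosing: single dose, 3 µM final nominal compound, 0.3% DMSO final; incubation: 1-h 37 °C dye load, 5-s basal, 120-s post-compound reads; technique: Fluo-8 intracellular calcium fluorescence, excitation 470-495 nm, emission 515-575 nm; read-out basis: percent activation from peak-to-basal fluorescence ratio, scaled between DMSO and carbachol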
GPR7 antag = antagonists of human GPR7 (neuropeptides B/W receptor 1); P48145; GPR7-expressing cells, fluorescence antagonist assay; inhibition, % at 4.4 µM; actives 1.1% (n = 290,000); AID 1861; in the data active = inhibition above about 16%, passing the limit was not always enough;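 note: cells stimulated with the agonist NPW; 0% = agonist with vehicle and 100% = vehicle without agonist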
Target sequence (P48145 whole entry, looked up): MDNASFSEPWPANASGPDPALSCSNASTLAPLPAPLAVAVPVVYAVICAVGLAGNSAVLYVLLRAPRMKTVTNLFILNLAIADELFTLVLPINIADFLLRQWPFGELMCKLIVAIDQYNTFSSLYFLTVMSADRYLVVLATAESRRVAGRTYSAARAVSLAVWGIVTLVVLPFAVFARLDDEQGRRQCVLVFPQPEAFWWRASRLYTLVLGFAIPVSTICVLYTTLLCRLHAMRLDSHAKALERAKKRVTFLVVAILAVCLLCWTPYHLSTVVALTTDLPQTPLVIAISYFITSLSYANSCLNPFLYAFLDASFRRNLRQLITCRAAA
LANA-H2A inh = blocks KSHV LANA binding to histone H2A/H2B. Q9QR71. cell-free LANA-H2A/H2B peptide, fluorescence polarization. inhibition, % (no concentration beside the values). actives 0.6% (n = 320,000). AID 2629; in the data active = inhibition mostly above about 10%, no sharp cut-off; inactive = mostly below about 6.7%
TAAR1 antag = antagonists of human TAAR1 | actives 1.5% (n = 360,000) | AID 624466 | CHO RD-HGA16 TAAR1, Fluo-8 calcium fluorescence, antagonist | inhibition, % at 3 µM | Q96RJ0;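 active = inhibition above a per-plate cutoff, the mean inhibition of test compounds on that plate plus 3 SD, cut at about 49% in these data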;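 note: 0% = DMSO plus EC80 beta-PEA response and 100% = DMSO alone without agonist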
Target sequence (Q96RJ0 whole entry, looked up): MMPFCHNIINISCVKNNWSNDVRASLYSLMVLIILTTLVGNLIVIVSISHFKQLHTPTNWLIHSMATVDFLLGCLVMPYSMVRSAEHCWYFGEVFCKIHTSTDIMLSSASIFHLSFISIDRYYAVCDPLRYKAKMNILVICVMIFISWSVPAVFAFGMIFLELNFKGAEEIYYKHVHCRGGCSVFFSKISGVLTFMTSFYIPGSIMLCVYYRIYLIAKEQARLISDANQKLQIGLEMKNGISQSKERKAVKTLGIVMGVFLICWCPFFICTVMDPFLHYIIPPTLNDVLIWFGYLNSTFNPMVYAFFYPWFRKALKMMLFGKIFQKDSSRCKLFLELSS
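test system = CHO RD-HGA16 cells bearing hTAAR1 | replication = singlicate | controls = DMSO-only wells and EC80 β-PEA-stimulated wells | reagent = EC80 β-phenethylamine stimulus | read-out basis = percent inhibition of PEA-evoked calcium signal, max/basal emission ratio | schedule = seeding 17-24 h prior, 75-min 37 °C, 30-min RT dye loading | signal = kinetic Fluo-8 calcium fluorescence measurement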
TAAR1 ag = agonists of human TAAR1; Q96RJ0; CHO RD-HGA16 TAAR1, Fluo-8 calcium fluorescence; vehicle wells 0%, saturating PEA agonist 100%; activation, % at 3 µM; actives 0.99% (n = 360,000); AID 624467;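 active = activation above the mean activation of all test compounds in the run plus 3 SD, cut at about 38% in these data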
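Test system: RD-HGA16 (CHO) cells co-expressing Gα16 and hTAAR1 / Benchmarks: DMSO vehicle as 0%, PEA at EC100 as 100% / Repeats: no replicates (n 1) / Measure: % activation from peak over basal fluorescence ratio, DMSO-to-PEA scaled / Timing: 17-24 h plating, Fluo-8 75 min 37 °C, 30 min RT / Technique: kinetic Fluo-8 calcium fluorescence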
TRPN1 ag = agonists of zebrafish TRPN1 channel. HEK293 zebrafish TRPN1-YFP, Fluo-8 calcium fluorescence; 100% = response to 87 µM carbachol. activation, % at 3 µM. actives 0.18% (n = 220,000). AID 1424;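 active = activation above its plate's cutoff, the mean activation of test wells on that plate plus 3 SD, cut at about 19% in these data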;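 note: 0% = DMSO alone and 100% = 87 µM carbachol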
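Control set: carbachol 87 µM as high control, DMSO as low control; system: HEK293 stable line with zebrafish TRPN1-YFP; read-out: % activation versus carbachol response; detection: intracellular calcium fluorescence with Fluo-8; doses: single test compound dose, 3 µM nominal, 0.3% DMSO; schedule: dye 1 h 37 °C plus 30 min RT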
* marks the source's active call; other numbers are inactive results; . = not tested or not shown; + = active, no number; ! = repeats disagree. This is a sample that favours compounds with a hit; in the whole collection about 3.4% have one here.

SMILES	TRPML3 ag	GPR7 antag	LANA-H2A inh	TAAR1 antag	TAAR1 ag	TRPN1 ag
C[C@H]1CN([C@@H](C)CO)C(=O)c2cc(Br)cnc2O[C@@H]1CN(C)S(C)(=O)=O	.	.	.	-27.5	4.9	.
CN(C)/C=N/NC(=O)c1ccc(Cl)cc1	46.3*	-1.9	-6.0	2.9	2.3	34.1*
COC(=O)[C@]12C[C@H](CC(=O)NCCc3ccccc3OC)C(=O)N(CCC3=CCCCC3)C1=C[C@H](COCc1ccccc1)O[C@@H]2C	.	.	.	-11.7	19.0	.
COc1ccccc1N(CC(=O)N1CCCCC1C)S(=O)(=O)c1ccc(Cl)cc1 (stereo not given)	.	.	.	-6.0	-2.5	.
Cc1ccc(NC(=O)Nc2ccc(F)cc2F)c(OC(F)F)c1	1.2	-11.2	102.5*	1.1	25.2	1.5
C=CCN=C1NC(c2ccccc2C(F)(F)F)C(C(=O)OC)=C(C)N1Cc1ccc(C(F)(F)F)cc1 (stereo not given)	.	.	.	-3.1	2.7	.
Cc1ccc(NC(=O)C2(C)CCN2Cc2cccc3c2OCO3)cc1O (stereo not given)	.	.	.	-16.3	0.0	.
CCN1C(=O)/C(=C/C=C2/Sc3ccccc3N2CCO)SC1=S	1.0	-2.3	-3.8	2.3	6.5	1.6
Cc1ccc(CNS(=O)(=O)CCNC(=O)c2ccc3c(c2)OCO3)cc1	.	.	-0.8	-17.8	-0.2	.
Cc1ccc([C@H]2C[C@H](O)[C@@H](n3cc(-c4ccc(F)cc4)nn3)CN2CC2CCCCC2)cc1	.	.	.	-28.5	2.9	.
O=C(NCC1CCCO1)c1cccc(S(=O)(=O)Nc2ccc(F)cc2)c1 (stereo not given)	.	.	63.0*	8.8	8.8	.
CCN(CCn1cccn1)C(=O)c1cc(COc2cc(C)ccc2C)on1	.	-2.6	36.5*	-18.2	2.1	.
CN(CC1COCCO1)C(=O)c1cc(COc2c(F)cccc2F)on1 (stereo not given)	.	9.4	115.5*	-13.3	1.8	.
COc1cc(NC(=O)c2cc3ccccc3cc2O)c(OC)cc1Cl	1.1	11.3	-1.8	48.6*	4.8	4.2
O=C(Nc1cccnc1)c1cn(-c2ccccc2)nc1-c1cccs1	1.2	3.2	-1.5	50.5*	11.0	2.0
CCc1cccc(CC)c1N1C(=O)C2=C(SCCCS2)C1=O	.	.	.	47.4	40.1*	.
CN(C)c1ccc(-c2csc(C(O)c3cccc(Cl)c3)n2)cc1 (stereo not given)	.	.	.	73.4*	52.1*	.
CC[n+]1c(/C=C2\Sc3ccccc3N2C)ccc2cccc(C)c21	17.9*	1.4	.	39.7	29.2	41.7*
Cc1cncn1CCc1nc2c3ccccc3nc(SCC(=O)Nc3cccc(Cl)c3)n2n1	0.0	0.4	.	0.7	8.9	0.2
Cc1ccc(Nc2nc(NCCO)nc3c2cnn3C)cc1Cl	.	3.7	0.0	4.4	38.2*	.
COc1ccccc1/C=C/C(=O)NCC(=O)N/N=C/c1cccnc1	0.5	-9.2	0.6	8.8	8.1	0.7
O=C1c2ccccc2C2Cc3nnccc3CN12 (stereo not given)	.	.	.	-24.5	1.4	.
COc1ccc(N=c2ssnc2Cl)cc1	-0.5	8.7	-0.9	.	.	1.4
Cc1ccccc1OCCn1cc(C(=O)O)c2ccccc21	-0.1	3.0	-1.5	-5.2	2.5	1.5
O=C(NCc1ccccc1)[C@@H]1CCCN1C(=O)[C@@H](NS(=O)(=O)c1ccc(F)cc1F)c1ccccc1	.	.	.	-20.4	0.5	.
SMILES	TRPML3 ag	GPR7 antag	LANA-H2A inh	TAAR1 antag	TAAR1 ag	TRPN1 ag
Cc1nc2ccccc2c(N)c1C(=O)/C=C/c1ccccc1	.	-12.3	-2.0	7.8	40.9*	.
C#Cc1ccc([C@@H]2C=C(C(=O)NCc3ccccc3)O[C@H](OCc3ccc(CO)cc3)C2)cc1	-0.5	-9.5	-3.5	51.1*	8.7	0.3
Cc1[nH]c(=S)[nH]c(=O)c1CCCO	0.5	8.1	17.7*	7.7	-2.0	0.1
COc1ccc(/C=N/NC(=O)c2ccc3ccccc3c2)cc1OS(=O)(=O)c1ccc(NC(C)=O)cc1	-0.1	23.8	10.0	74.4*	12.2	1.1
Cc1ccc(C(=O)N2CCC[C@@H]2C(=O)N2CCC[C@H]2C(=O)NCc2ccccc2)cc1	.	.	.	-1.7	-2.4	.
CC(=O)Nc1sc2c(c1-c1nc3ccccc3s1)CCN(C(C)C)C2	8.6	-5.3	-6.4	.	.	24.0*
Cc1cc2[nH]c(=O)c(=O)[nH]c2cc1S(=O)(=O)Nc1cccc(C)c1C	.	-3.3	1.6	-13.2	2.9	.
COc1cccc(CNc2ccc(S(=O)(=O)Nc3nccs3)cc2)c1O	0.5	17.2*	3.5	12.4	8.0	1.5
Cc1cccn2c(=O)c3cc(C(=O)NC4CCCC4)c(=N)n(CCc4ccccc4)c3nc12	.	-7.7	14.3*	-5.8	14.0	.
COc1ccc(/C=C/C(=O)N(C)CC(=O)Nc2cccc(F)c2)cc1S(=O)(=O)N1CCCCC1	.	.	.	-3.6	-1.2	.
O=C(Cc1cccc2ccccc12)NCC(=O)N1CCN(Cc2cccc(C(F)(F)F)c2)CC1	.	.	-5.5	2.8	2.4	.
CC1CCN(c2ccc3c(c2)S(=O)(=O)c2cccc(C(=O)NC4CCCCC4)c2C3=O)CC1	.	.	-0.8	71.5*	40.8*	.
CCc1ccc(N2CC(C(=O)OCC(=O)Nc3ccc([N+](=O)[O-])cc3)CC2=O)cc1 (stereo not given)	.	.	1.6	-9.1	10.3	.
O=S(=O)(NC1=NCCCCC1)c1ccc(Cl)cc1	-0.6	-9.0	+	-21.4	1.1	1.2
COc1ccccc1NS(=O)(=O)c1cccc(C(=O)NCC(c2cccs2)N2CCOCC2)c1 (stereo not given)	.	.	4.8	15.4	5.8	.
CCCOc1ccc(/C=N/NC(=O)CSc2ccccn2)cc1OC	-0.8	0.3	12.2*	-22.1	4.5	-1.1
Nc1ccc2cc3[nH]c4cc(N)ccc4c3nc2c1	.	.	.	63.2*	78.1*	.
CC[C@@H]1C=C(C(=O)O)[C@H](c2ccc(Cl)c(Cl)c2)N1S(=O)(=O)c1ccc(C)cc1	.	.	-0.8	-2.2	2.6	.
Cc1ccc(S(=O)(=O)Cc2cc(F)c([N+](=O)[O-])cc2[N+](=O)[O-])cc1	.	30.0*	0.5	.	.	.
